Sampled rows, rich in hits. Any-hit rate of the full collection: about 2.5%.
NALP3 yeast inh = NALP3 inhibition in yeast; Yeast reconstituted NLRP3/ASC/caspase-1, beta-gal luminescence, 24 h; inhibition, % at 10 µM; hit rate 0.39% among 330,000;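 active = inhibition of 50% or more; inactive = inhibition below 50%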;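 note: plate controls were induced DMSO wells for no effect and uninduced yeast grown without galactose for full effect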
NALP1 yeast inh = blocks the NALP1 inflammasome reconstituted in yeast; S. cerevisiae NALP1/ASC/caspase-1 growth, X-gal OD620, 72 h; hit rate 0.61% among 280,000; inhibition, % at 10 µM; in the data active = inhibition mostly above about 24%, no sharp cut-off; inactive = mostly below about 32%
A1 inh = inhibitors of the anti-apoptotic protein A1, read as caspase activation. MEF A1-2A-BIM cells, Caspase-Glo 3/7 luminescence, 3 h; percent of clofoctol response, vehicle zero. hit rate 0.066% among 330,000. caspase activation, % (test concentration not listed). AID 2462;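 active = over half of replicate activation scores above 10%, or exactly half above 10 with the replicate mean above 10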
MC4R ag barr = activates human MC4R beta-arrestin recruitment; activation, % at 8.9 µM; hit rate 0.98% among 360,000; AID 540308; P32245; U2OS MC4R beta-arrestin complementation, luminescence; percent of melanotan II response, DMSO zero;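 active = activation above a per-plate cutoff, the mean activation of sample wells on that plate plus 3 SD, cut at about 8% in these data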
Tb MetRS inh = blocks T. brucei methionyl-tRNA synthetase activity | purified T. brucei MetRS, ATP depletion, Kinase-Glo luminescence | inhibition, % at 11.9 µM | hit rate 0.4% among 360,000;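 active = inhibition above a per-plate cutoff of the control wells' mean inhibition plus 3 SD, cut at about 5.5% in these data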;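 note: 0% = DMSO wells median and 100% = median of wells with control inhibitor compound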
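Measured by: Kinase-Glo luciferase luminescence reporting remaining unconsumed ATP. Material: purified T. brucei MetRS enzyme. Doses: 11.9 µM compound single dose, 0.9% DMSO. Medium: HEPES buffer containing pyrophosphatase, BSA, spermine, DTT. Times: 15 min preincubation, 2 h reaction, all 25 °C. Reagent: methionine, ATP and bulk E. coli tRNA.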
MC4R antag cAMP = blocks human MC4R cAMP signaling. P32245. MC4R-expressing cells, MTII-stimulated cAMP, LANCE TR-FRET. inhibition, % at 6.5 µM. hit rate 0.48% among 360,000. AID 540295;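 active = inhibition above its plate's cutoff, the mean of tested wells on that plate plus 3 SD, cut at about 29% in these data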;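 note: 0% = Melanotan II alone and 100% = Melanotan II plus saturating MCL0020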
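Assay system: human MC4R-expressing U2OS cells; reagent: Melanotan II stimulation of cells; dosing: 6.5 µM single dose; timing: compound 30 min, challenge 1 h, detection 1 h; signal: TR-FRET cAMP assay; replicates: one well per compound, no replicates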
MC4R barr conf = human MC4R beta-arrestin agonism confirmation; U2OS MC4R beta-arrestin recruitment, luminescence; scaled DMSO 0%, Melanotan II 100%; hit rate 31% among 2,400; activation, % at 8.9 µM; shares compounds with MC4R ag barr;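 active = mean activation across replicates above the hit cutoff set in the earlier primary screen, cut at about 8% in these data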
MOR-DOR barr ag = OPRM1-OPRD1 heterodimer agonism counter-screen; hit rate 5.8% among 2,400; AID 602194; activation, % at 9.2 µM; shares compounds with MC4R ag barr; U2OS PathHunter beta-arrestin, beta-gal luminescence; percent of deltorphin B response, DMSO zero;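 active = mean activation across replicates exceeds the hit threshold derived in the earlier primary screen, cut at about 18% in these data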;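 note: 100% = deltorphin B at 0.9 µM final and 0% = DMSO alone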
Target sequence (P35372 whole entry, looked up): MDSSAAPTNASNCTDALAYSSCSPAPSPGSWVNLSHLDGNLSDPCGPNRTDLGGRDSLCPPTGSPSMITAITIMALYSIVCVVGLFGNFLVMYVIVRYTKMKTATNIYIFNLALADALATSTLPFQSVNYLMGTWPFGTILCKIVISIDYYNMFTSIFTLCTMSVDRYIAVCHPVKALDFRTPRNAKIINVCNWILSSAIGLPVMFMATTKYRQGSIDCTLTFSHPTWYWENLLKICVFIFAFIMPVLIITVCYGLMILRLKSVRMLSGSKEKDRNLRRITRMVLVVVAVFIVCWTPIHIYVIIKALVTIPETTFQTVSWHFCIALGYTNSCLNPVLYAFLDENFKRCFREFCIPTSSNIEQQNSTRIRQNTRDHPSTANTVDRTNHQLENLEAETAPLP
Target sequence (P41143 whole entry, looked up): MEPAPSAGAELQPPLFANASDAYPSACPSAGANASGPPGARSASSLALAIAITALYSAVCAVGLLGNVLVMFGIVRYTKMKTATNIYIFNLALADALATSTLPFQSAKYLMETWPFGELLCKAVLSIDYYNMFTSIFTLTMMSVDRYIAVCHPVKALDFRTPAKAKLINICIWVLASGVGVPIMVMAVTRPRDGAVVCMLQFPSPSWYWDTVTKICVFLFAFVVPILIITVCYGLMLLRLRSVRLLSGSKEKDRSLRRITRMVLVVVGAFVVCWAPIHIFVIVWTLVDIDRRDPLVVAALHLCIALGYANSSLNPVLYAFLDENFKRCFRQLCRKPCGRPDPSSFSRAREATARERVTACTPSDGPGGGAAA
Numbers without * were called inactive; ? = inconclusive; . = no result shown.

SMILES | NALP3 yeast inh | NALP1 yeast inh | A1 inh | MC4R ag barr | Tb MetRS inh | MC4R antag cAMP | MC4R barr conf | MOR-DOR barr ag
COC(=O)N[C@@H]1C[C@H]2[C@@H]3CC[C@H]4C[C@@H](OC)CC[C@]4(C)[C@H]3CC[C@]12C | 37 | . | 0 | 3 | 0 | 13 | . | .
CCOC(=O)C(=O)NNc1ccc(C)cc1 | 28 | 23 | 1 | 2 | -1 | 27 | . | .
CN(C)CCN(C(=O)/C=C/c1cccs1)c1nc2ccc(Br)cc2s1 | 44 | 32 | 0 | 31* | 0 | 4 | 12* | 6
Cc1cccc(C)c1OCC(=O)OC/C(O)=C(\C#N)c1nc2ccccc2[nH]1 | -10 | 27 | 0 | 21* | -1 | 3 | 5 | 8
Nc1n[nH]c(-c2ccc(F)cc2)n1 | 0 | 1 | 0 | -1 | -1 | -1 | . | .
O=C(Nc1ccc2oc(-c3cccc(F)c3)nc2c1)c1ccccc1F | -1 | -10 | 1 | 27* | 0 | 7 | 16* | 4
COc1ccc2cc(C(=O)N3CCC(Cc4ccccc4)CC3)[nH]c2c1 | 4 | 17 | -2 | 10* | -1 | 7 | 8 | 4
CCCN(CCC)CCNC(=O)c1cc2c(-c3ccc(Cl)cc3)nn(C)c2s1 | 33 | 8 | 1 | 11* | -1 | -2 | 9.0* | 9
CNC(=S)N/N=C/c1c(C)nn(-c2cccc(Cl)c2)c1Cl | 21 | 29 | 2 | 22* | -1 | -1 | 3 | 5
COc1ccc(OC)c(C2c3[nH]c4ccccc4c3C[C@H]3C(=O)N(C4CC4)CC(=O)N23)c1 (stereo partly drawn) | 5 | 5 | -1 | -1 | 0 | 2 | . | .
O=C(Nc1ccccc1)N1CCn2c1nc1ccccc12 | -3 | 8 | 0 | -1 | -1 | 6 | . | .
CN(C)c1ccc(/C=N\Nc2nc(-c3ccccc3)cc(=O)[nH]2)cc1 | 10 | 6 | 0 | 27* | -1 | -1 | 4 | 5
Cc1ccc(C(=O)NC(=S)Nc2ccc(NC(=O)c3cccc(Cl)c3)cc2)cc1 | 9 | 28 | 1 | 12* | 1 | 5 | 13* | 8
COc1cccc(Nc2nc(C(N)CCc3ccccc3)cs2)n1 (stereo not drawn) | . | . | . | 16* | 0 | -22 | 12* | 13
O=C(Nc1ccccc1OC(=O)c1ccc(Cl)cc1)c1ccc(Cl)cc1 | 24 | 14 | 0 | 36* | 0 | 11 | 8 | 3
O=[N+]([O-])c1cccc(S(=O)(=O)/N=C(/Nc2ccccc2)c2ccccc2)c1 | 5 | . | ? | 0 | 0 | 13 | . | .
COc1ccc(NC(=O)c2cc(-c3cc(C)c(C)cc3O)n[nH]2)c(OC)c1 | 7 | 13 | 0 | 15* | 0 | 2 | 3 | 6
Cc1ccc2nc(-c3sc4nc(C)ccc4c3N)[nH]c2c1 | 22 | 11 | 0 | -3 | -3 | 2 | . | .
C=CCOc1ccc(/C=C/C(=O)OCc2csc(CC(=O)Nc3ccccc3C)n2)cc1 | 13 | . | -1 | 15* | 0 | 3 | 8.7* | 15
CNC(=O)CSc1cnc2ccccc2n1 | 3 | -11 | 0 | 2 | 0 | 17 | . | .
O=C(Cn1nc(C(=O)O)c2ccccc2c1=O)Nc1cc(Cl)cc(Cl)c1 | -15 | 18 | 0 | 12* | -1 | 2 | 0 | 5
COc1ccc(Cl)cc1-c1nc(SCC(=O)N(C)C2CCS(=O)(=O)C2)n[nH]1 (stereo not drawn) | 12 | . | 0 | -1 | 0 | 5 | . | .
Cc1cccc(C)c1NC(=O)C(C)NCc1cccs1 (stereo not drawn) | . | . | . | 1 | 0 | 11 | . | .
O=S(=O)(NC1=NCCCCC1)c1ccc(F)cc1F | -2 | . | 0 | -3 | 1 | 3 | . | .
CCOC(=O)c1nn(-c2ccc(F)cc2)c(=O)cc1OCC(=O)N1CCN(c2ccccc2)CC1 | 17 | . | -1 | -3 | 0 | 9 | . | .
SMILES | NALP3 yeast inh | NALP1 yeast inh | A1 inh | MC4R ag barr | Tb MetRS inh | MC4R antag cAMP | MC4R barr conf | MOR-DOR barr ag
Cc1ccc(C2=NN(C(=O)c3cccs3)C(c3ccccc3O)C2)cc1 (stereo not drawn) | 12 | 8 | -1 | 18* | 0 | 10 | 30* | 4
N#Cc1c(-c2ccccc2)c(C#N)c2nc3ccccc3n2c1N | 1 | 36 | 0 | 11* | -1 | 8 | 1 | 4
CC1CCc2sc(C(=O)NN=C3CCCC3)cc2C1 (stereo not drawn) | . | . | . | 2 | 0 | 3 | . | .
C(=N\n1cnnc1)/c1cn(Cc2ccccc2)c2ccccc12 | 18 | -11 | 0 | -2 | 0 | -2 | . | .
CCC(C(=O)OCC(=O)N1CCN(c2ccc(OC)cc2)CC1)c1ccccc1 (stereo not drawn) | 27 | . | 1 | 4 | -1 | 15 | . | .
Cc1cccc(C)c1OCc1cc(C(=O)NCC2CCCCC2)no1 | 2 | 0 | 0 | 11* | 0 | -2 | 3 | 3
Cc1cc(C)c(CN2CCN(CCCn3cnc(C(=O)Nc4ccc(C)c(C)c4)n3)CC2)c(C)c1 | . | . | . | 16* | 0 | 1 | 24* | 10
CC1(C(=O)NS(=O)(=O)c2cccc(Cl)c2)CCN1C(=O)c1cccc2ccccc12 (stereo not drawn) | . | . | . | -1 | 0 | 11 | . | .
Cc1nc2ccccc2c2oc(C(=O)Nc3ccc(C(C)C)cc3)cc12 | 12 | 13 | 0 | 27* | -2 | 3 | 9.2* | 4
O=C(COC(=O)c1ccc2[nH]c3c(c2c1)CCCC3)Nc1ccccc1Cl | -1 | 11 | -1 | 4 | 0 | 12 | . | .
COc1ccc(CNS(=O)(=O)CCNCCc2ccccc2)cc1 | . | . | . | 3 | 1 | 4 | . | .
CN(C)C(=O)c1cccc(-c2cnc3c(NC=O)cc(-c4cccc(C(F)(F)F)c4)cn23)c1 | . | . | . | 6 | 0 | -16 | . | .
c1ccc(CNc2c(C3CCNCC3)nc3scc(-c4ccccc4)n23)cc1 | . | . | . | . | -1 | . | . | .
CC(=O)OCCN(CCCn1c(-c2ccncc2)nc2ccccc21)c1nc(CN2CCCCC2)cs1 | -1 | 27 | 0 | 0 | 0 | -5 | . | .
CSc1cccc(NC(=O)NCc2cccc(CNC(=O)Nc3cccc(SC)c3)c2)c1 | 3 | . | . | -3 | 0 | 12 | . | .

Screening results as filed in PubChem BioAssay.
